{"source": "ChEMBL document CHEMBL4402595", "about": "“Discovery of Orally Bioavailable Chromone Derivatives as Potent and Selective BRD4 Inhibitors: Scaffold Hopping, Optimization, and Pharmacological Evaluation” (J Med Chem, 2020)", "key": {"[1]": {"target": "Bromodomain-containing protein 2 (Homo sapiens, UniProt P25440)", "sequence (P25440 whole entry)": "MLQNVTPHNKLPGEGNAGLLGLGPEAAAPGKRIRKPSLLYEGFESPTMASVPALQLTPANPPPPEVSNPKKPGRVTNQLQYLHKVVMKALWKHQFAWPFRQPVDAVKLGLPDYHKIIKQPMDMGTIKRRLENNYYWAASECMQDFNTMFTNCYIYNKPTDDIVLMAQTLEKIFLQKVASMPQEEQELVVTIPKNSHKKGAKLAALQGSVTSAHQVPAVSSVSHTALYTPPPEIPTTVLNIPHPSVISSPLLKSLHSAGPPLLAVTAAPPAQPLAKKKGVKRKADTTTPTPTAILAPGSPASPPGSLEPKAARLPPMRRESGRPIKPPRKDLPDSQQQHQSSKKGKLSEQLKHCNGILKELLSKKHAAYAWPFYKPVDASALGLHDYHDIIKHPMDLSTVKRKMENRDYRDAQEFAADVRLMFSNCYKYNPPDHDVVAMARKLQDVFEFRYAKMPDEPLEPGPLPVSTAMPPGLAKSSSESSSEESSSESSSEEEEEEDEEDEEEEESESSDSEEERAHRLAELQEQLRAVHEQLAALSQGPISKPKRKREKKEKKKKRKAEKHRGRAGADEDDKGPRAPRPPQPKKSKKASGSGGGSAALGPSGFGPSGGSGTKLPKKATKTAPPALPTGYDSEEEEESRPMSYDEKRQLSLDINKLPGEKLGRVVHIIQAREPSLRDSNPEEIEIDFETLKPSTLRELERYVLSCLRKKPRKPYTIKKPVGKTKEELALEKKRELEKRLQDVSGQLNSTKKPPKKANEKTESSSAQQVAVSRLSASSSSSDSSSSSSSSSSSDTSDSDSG", "test": "Binding affinity to recombinant BRD2 BD2 (unknown origin) incubated for 1 hr by TR-FRET assay"}, "[2]": {"target": "T1, Bromodomain-containing protein 4 (Homo sapiens, UniProt O60885)", "test": "Binding affinity to recombinant BRD4 BD2 (unknown origin) incubated for 1 hr by TR-FRET assay"}, "[3]": {"target": "T1, Bromodomain-containing protein 4", "test": "Inhibition of BRD4 in poly(I:C)-stimulated human SAECs assessed as reduction in H3K122Ac levels at 10 uM pre-incubated for 24 hrs before poly(I:C) stimulation for 4 hrs by immunofluorescence staining"}, "[4]": {"target": "T1, Bromodomain-containing protein 4", "test": "Inhibition of BRD4 in poly(I:C)-stimulated human SAECs TLR3-inducible CIG5 gene expression at 10 uM pre-incubated for 24 hrs before poly(I:C) stimulation for 4 hrs by qRT-PCR analysis relative to control"}, "[5]": {"target": "T1, Bromodomain-containing protein 4", "test": "Inhibition of BRD4 in poly(I:C)-stimulated human SAECs TLR3-inducible IL-6 gene expression at 10 uM pre-incubated for 24 hrs before poly(I:C) stimulation for 4 hrs by qRT-PCR analysis relative to control"}, "[6]": {"target": "T1, Bromodomain-containing protein 4", "test": "Inhibition of BRD4 in poly(I:C)-stimulated human SAECs TLR3-inducible CIG5 gene expression pre-incubated for 24 hrs before poly(I:C) stimulation for 4 hrs by qRT-PCR analysis"}, "[7]": {"test": "Unbound fraction in mouse plasma at 2 uM", "format": "ADME, cell-free"}, "[8]": {"target": "CYP3A4 (Homo sapiens, UniProt P08684)", "sequence (P08684 whole entry)": "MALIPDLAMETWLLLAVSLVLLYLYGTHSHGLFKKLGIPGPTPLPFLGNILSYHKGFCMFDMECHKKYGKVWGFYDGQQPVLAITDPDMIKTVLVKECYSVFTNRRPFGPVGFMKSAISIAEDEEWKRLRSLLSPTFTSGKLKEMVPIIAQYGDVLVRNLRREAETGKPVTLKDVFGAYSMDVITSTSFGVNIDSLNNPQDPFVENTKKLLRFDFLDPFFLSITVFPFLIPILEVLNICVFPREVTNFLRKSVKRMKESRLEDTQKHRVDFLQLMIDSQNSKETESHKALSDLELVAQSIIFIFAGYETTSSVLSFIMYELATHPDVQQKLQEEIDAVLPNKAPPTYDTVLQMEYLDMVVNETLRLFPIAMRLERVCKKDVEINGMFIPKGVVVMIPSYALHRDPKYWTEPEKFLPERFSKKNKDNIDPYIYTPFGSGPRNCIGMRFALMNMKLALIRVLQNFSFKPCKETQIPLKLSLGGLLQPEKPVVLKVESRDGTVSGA", "test": "Inhibition of CYP3A4 (unknown origin) at 10 uM using midazolam substrate relative to control", "format": "ADME", "settings": "probe midazolam", "summary_of_the_method": "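The CYP3A4 assay was run with midazolam or with testosterone as substrate.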"}, "[9]": {"target": "CYP2C19 (Homo sapiens, UniProt P33261)", "sequence (P33261 whole entry)": "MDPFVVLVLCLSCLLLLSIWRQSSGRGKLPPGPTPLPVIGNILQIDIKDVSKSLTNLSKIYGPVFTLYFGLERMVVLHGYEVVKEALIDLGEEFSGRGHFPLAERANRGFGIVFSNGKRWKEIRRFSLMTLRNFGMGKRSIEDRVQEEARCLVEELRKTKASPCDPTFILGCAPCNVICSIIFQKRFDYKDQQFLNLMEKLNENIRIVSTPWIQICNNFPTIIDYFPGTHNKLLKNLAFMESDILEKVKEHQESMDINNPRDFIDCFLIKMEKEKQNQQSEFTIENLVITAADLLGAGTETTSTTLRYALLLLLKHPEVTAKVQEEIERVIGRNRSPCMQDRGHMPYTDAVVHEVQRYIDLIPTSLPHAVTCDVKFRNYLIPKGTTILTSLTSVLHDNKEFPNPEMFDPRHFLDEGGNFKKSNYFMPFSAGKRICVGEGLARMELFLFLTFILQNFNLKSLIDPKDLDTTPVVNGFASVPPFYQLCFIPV", "test": "Inhibition of CYP2C19 (unknown origin) at 10 uM relative to control", "format": "ADME"}, "[10]": {"test": "Clearance in mouse liver microsomes", "format": "ADME, Microsome"}, "[11]": {"target": "Voltage-gated inwardly rectifying potassium channel KCNH2 (Homo sapiens, UniProt Q12809)", "sequence (Q12809 whole entry)": "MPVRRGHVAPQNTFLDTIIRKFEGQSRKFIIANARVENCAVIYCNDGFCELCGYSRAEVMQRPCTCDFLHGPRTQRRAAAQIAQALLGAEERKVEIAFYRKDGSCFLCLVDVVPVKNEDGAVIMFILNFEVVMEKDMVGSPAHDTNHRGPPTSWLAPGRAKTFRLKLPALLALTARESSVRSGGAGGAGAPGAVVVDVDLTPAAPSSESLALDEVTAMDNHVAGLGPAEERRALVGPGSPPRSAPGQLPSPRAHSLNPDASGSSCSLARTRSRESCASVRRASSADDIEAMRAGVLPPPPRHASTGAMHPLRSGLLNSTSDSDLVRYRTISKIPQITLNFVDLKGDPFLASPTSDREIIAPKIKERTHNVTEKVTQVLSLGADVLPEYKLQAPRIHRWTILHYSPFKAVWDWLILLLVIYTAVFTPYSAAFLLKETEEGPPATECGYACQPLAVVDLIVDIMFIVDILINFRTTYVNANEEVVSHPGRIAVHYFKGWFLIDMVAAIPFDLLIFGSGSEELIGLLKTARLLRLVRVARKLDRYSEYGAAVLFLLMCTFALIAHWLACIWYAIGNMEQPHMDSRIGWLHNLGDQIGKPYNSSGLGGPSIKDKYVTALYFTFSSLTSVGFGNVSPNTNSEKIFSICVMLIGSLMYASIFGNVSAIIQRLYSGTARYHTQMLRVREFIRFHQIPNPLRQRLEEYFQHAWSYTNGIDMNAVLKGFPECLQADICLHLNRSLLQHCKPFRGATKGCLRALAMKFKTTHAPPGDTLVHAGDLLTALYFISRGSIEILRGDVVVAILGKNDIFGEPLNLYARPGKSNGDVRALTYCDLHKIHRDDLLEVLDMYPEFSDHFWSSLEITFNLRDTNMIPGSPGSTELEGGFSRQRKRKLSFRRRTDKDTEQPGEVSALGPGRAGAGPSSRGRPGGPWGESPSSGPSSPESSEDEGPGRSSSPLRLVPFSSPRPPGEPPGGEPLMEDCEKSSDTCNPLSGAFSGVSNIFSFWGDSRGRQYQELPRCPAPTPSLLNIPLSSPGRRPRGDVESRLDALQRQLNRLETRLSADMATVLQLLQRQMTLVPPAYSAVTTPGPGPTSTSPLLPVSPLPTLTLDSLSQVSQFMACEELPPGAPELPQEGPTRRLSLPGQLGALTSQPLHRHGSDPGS", "test": "Inhibition of human ERG"}, "[12]": {"test": "Clearance in human liver microsomes", "format": "ADME, Microsome"}, "[13]": {"target": "CYP2C9 (Homo sapiens, UniProt P11712)", "sequence (P11712 whole entry)": "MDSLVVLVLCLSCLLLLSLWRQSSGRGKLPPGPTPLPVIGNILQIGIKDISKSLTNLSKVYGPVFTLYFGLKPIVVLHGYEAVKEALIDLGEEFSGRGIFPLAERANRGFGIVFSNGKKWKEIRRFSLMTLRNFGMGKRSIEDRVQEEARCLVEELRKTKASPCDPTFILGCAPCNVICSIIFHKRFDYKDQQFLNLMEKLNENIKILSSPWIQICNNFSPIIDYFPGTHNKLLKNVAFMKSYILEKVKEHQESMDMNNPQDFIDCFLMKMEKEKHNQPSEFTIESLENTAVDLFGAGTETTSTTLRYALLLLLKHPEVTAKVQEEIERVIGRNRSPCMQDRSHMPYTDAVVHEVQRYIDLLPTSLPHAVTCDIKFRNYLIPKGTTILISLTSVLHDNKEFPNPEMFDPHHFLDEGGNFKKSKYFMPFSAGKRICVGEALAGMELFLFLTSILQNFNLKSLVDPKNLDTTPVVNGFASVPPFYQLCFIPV", "test": "Inhibition of CYP2C9 (unknown origin) at 10 uM relative to control", "format": "ADME"}}, "note": "Calls of active or inactive are those of the source. No cut-off for these calls is given here.", "data": [{"smiles": "COc1cc(OC)c2c(=O)cc(-c3cc(C)c(OC[C@H](O)CN4CCCCC4)c(C)c3)oc2c1", "values": [{"measurement": "IC50", "setting": "[1]", "value": 845, "unit": "nM"}, {"measurement": "IC50", "setting": "[2]", "value": 684, "unit": "nM"}, {"measurement": "inhibition", "setting": "[3]", "value": "Active"}, {"measurement": "inhibition", "setting": "[4]", "value": 99, "unit": "%"}, {"measurement": "inhibition", "setting": "[5]", "value": 100, "unit": "%"}, {"measurement": "IC50", "setting": "[6]", "value": 520, "unit": "nM"}]}, {"smiles": "COc1cc(OC)c2c(=O)cc(-c3cc(C)c(OC[C@H](O)CN4CCN(C)CC4)c(C)c3)oc2c1", "values": [{"measurement": "Fu", "setting": "[7]", "value": 12, "unit": "%"}, {"measurement": "inhibition at 10 µM", "setting": "[8]", "value": 9.5, "unit": "%"}, {"measurement": "inhibition at 10 µM", "setting": "[9]", "value": 1.7, "unit": "%"}, {"measurement": "CLH", "setting": "[10]", "value": 25, "unit": "µL/min/mg"}, {"measurement": "IC50", "setting": "[11]", "value": "> 30000", "unit": "nM"}, {"measurement": "CLH", "setting": "[12]", "value": 5.6, "unit": "µL/min/mg"}, {"measurement": "inhibition at 10 µM", "setting": "[13]", "value": 1.9, "unit": "%"}]}]}
